In ChEMBL document CHEMBL4732237, “Discovery of 4-alkoxy-2-aryl-6,7-dimethoxyquinolines as a new class of topoisomerase I inhibitors endowed with potent in vitro anticancer activity” (2021):

Assays:
Assay type in all cases: functional
Settings in all cases: read-out: GI
OVCAR-8 = assay: Growth inhibition of human OVCAR-8 cells at 10 uM incubated for 48 hrs by sulforhodamine B assay relative to control
Procedure, shortened: (§1)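 NCI one-dose screen. Cells grown in RPMI 1640 with 5% FBS and 2 mM L-glutamine, plated and incubated 24 h at 37 °C, 5% CO2. DMSO-dissolved drug added, then 48 h further incubation. Adherent cells fixed with cold TCA, suspension cells fixed after settling. Stained with 0.4% SRB, absorbance read at 515 nm. Reported as percent growth relative to no-drug control and time-zero cell number.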

NCI-H226 = assay: Growth inhibition of human NCI-H226 cells at 10 uM incubated for 48 hrs by sulforhodamine B assay relative to control; procedure, shortened: as §1
SR = assay: Growth inhibition of human SR cells at 10 uM incubated for 48 hrs by sulforhodamine B assay relative to control; procedure, shortened: as §1
Hs-578T = assay: Growth inhibition of human HS-578T cells at 10 uM incubated for 48 hrs by sulforhodamine B assay relative to control
Procedure, shortened: (§2)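 NCI-60 single-dose screen. Cells were grown in RPMI 1640 with 5% FBS and 2 mM L-glutamine and plated 24 h before drug addition. Compound was added at one concentration in DMSO-derived medium and incubated for 48 h at 37 °C in 5% CO2. Read-out was SRB protein stain at 515 nm. Result is percent growth versus the no-drug control and the time-zero cell count; values below 0 indicate lethality.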

OVCAR-3 = assay: Growth inhibition of human OVCAR-3 cells at 10 uM incubated for 48 hrs by sulforhodamine B assay relative to control; procedure, shortened: as §1
U-251 = assay: Growth inhibition of human U-251 cells at 10 uM incubated for 48 hrs by sulforhodamine B assay relative to control
Procedure, shortened: (§3)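 NCI one-dose screen across a 59-line panel. Cells were grown in RPMI 1640 with 5% FBS and 2 mM L-glutamine, plated and pre-incubated 24 h, then exposed to drug for 48 h at 37 °C, 5% CO2. Adherent cells were fixed with cold TCA (10% final), stained with 0.4% SRB in 1% acetic acid and read at 515 nm. Result is percent growth relative to no-drug control and time-zero cell count.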

MDA-MB-231 = assay: Growth inhibition of human MDA-MB-231 cells at 10 uM incubated for 48 hrs by sulforhodamine B assay relative to control; procedure, shortened: as §2
MDA-MB-468 = assay: Growth inhibition of human MDA-MB-468 cells at 10 uM incubated for 48 hrs by sulforhodamine B assay relative to control; procedure, shortened: as §2
UACC-62 = assay: Growth inhibition of human UACC-62 cells at 10 uM incubated for 48 hrs by sulforhodamine B assay relative to control; procedure, shortened: as §3
HOP-92 = assay: Growth inhibition of human HOP-92 cells at 10 uM incubated for 48 hrs by sulforhodamine B assay relative to control; procedure, shortened: as §2
NCI-H322M = assay: Growth inhibition of human NCI-H322M cells at 10 uM incubated for 48 hrs by sulforhodamine B assay relative to control; procedure, shortened: as §1
PC-3 = assay: Growth inhibition of human PC-3 cells at 10 uM incubated for 48 hrs by sulforhodamine B assay relative to control; procedure, shortened: as §1
SNB-75 = assay: Growth inhibition of human SNB-75 cells at 10 uM incubated for 48 hrs by sulforhodamine B assay relative to control; procedure, shortened: as §1
NCI-H460 = assay: Growth inhibition of human NCI-H460 cells at 10 uM incubated for 48 hrs by sulforhodamine B assay relative to control; procedure, shortened: as §1
K562 = assay: Growth inhibition of human K562 cells at 10 uM incubated for 48 hrs by sulforhodamine B assay relative to control; procedure, shortened: as §2
COLO 205 = assay: Growth inhibition of human COLO 205 cells at 10 uM incubated for 48 hrs by sulforhodamine B assay relative to control; procedure, shortened: as §2
LOX IMVI = assay: Growth inhibition of human LOX IMVI cells at 10 uM incubated for 48 hrs by sulforhodamine B assay relative to control; procedure, shortened: as §2
SW-620 = assay: Growth inhibition of human SW-620 cells at 10 uM incubated for 48 hrs by sulforhodamine B assay relative to control; procedure, shortened: as §3
IGROV-1 = assay: Growth inhibition of human IGROV-1 cells at 10 uM incubated for 48 hrs by sulforhodamine B assay relative to control; procedure, shortened: as §2
HL-60(TB) = assay: Growth inhibition of human HL-60(TB) cells at 10 uM incubated for 48 hrs by sulforhodamine B assay relative to control
Procedure, shortened: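 NCI-60 one-dose screen: same culture, 48 h drug exposure and SRB read-out. Reported as percent growth relative to no-drug control and to time-zero cell number; 0–100 means growth inhibition, below 0 means lethality.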

Malme-3M = assay: Growth inhibition of human Malme-3M cells at 10 uM incubated for 48 hrs by sulforhodamine B assay relative to control; procedure, shortened: as §1
BT-549 = assay: Growth inhibition of human BT-549 cells at 10 uM incubated for 48 hrs by sulforhodamine B assay relative to control; procedure, shortened: as §2
SNB-19 = assay: Growth inhibition of human SNB-19 cells at 10 uM incubated for 48 hrs by sulforhodamine B assay relative to control; procedure, shortened: as §1
MCF7 = assay: Growth inhibition of human MCF7 cells at 10 uM incubated for 48 hrs by sulforhodamine B assay relative to control; procedure, shortened: as §2
M14 = assay: Growth inhibition of human M14 cells at 10 uM incubated for 48 hrs by sulforhodamine B assay relative to control; procedure, shortened: as §2
OVCAR-4 = assay: Growth inhibition of human OVCAR-4 cells at 10 uM incubated for 48 hrs by sulforhodamine B assay relative to control; procedure, shortened: as §1
UO-31 = assay: Growth inhibition of human UO-31 cells at 10 uM incubated for 48 hrs by sulforhodamine B assay relative to control; procedure, shortened: as §3
MDA-MB-435 = assay: Growth inhibition of human MDA-MB-435 cells at 10 uM incubated for 48 hrs by sulforhodamine B assay relative to control; procedure, shortened: as §2
NCI/ADR-RES = assay: Growth inhibition of human NCI/ADR-RES cells at 10 uM incubated for 48 hrs by sulforhodamine B assay relative to control; procedure, shortened: as §1
NCI-H23 = assay: Growth inhibition of human NCI-H23 cells at 10 uM incubated for 48 hrs by sulforhodamine B assay relative to control; procedure, shortened: as §1
MOLT-4 = assay: Growth inhibition of human MOLT-4 cells at 10 uM incubated for 48 hrs by sulforhodamine B assay relative to control; procedure, shortened: as §1
SK-MEL-2 = assay: Growth inhibition of human SK-MEL-2 cells at 10 uM incubated for 48 hrs by sulforhodamine B assay relative to control; procedure, shortened: as §1
SF-295 = assay: Growth inhibition of human SF-295 cells at 10 uM incubated for 48 hrs by sulforhodamine B assay relative to control; procedure, shortened: as §1
EKVX = assay: Growth inhibition of human EKVX cells at 10 uM incubated for 48 hrs by sulforhodamine B assay relative to control; procedure, shortened: as §2
SF-268 = assay: Growth inhibition of human SF-268 cells at 10 uM incubated for 48 hrs by sulforhodamine B assay relative to control; procedure, shortened: as §1
OVCAR-5 = assay: Growth inhibition of human OVCAR-5 cells at 10 uM incubated for 48 hrs by sulforhodamine B assay relative to control; procedure, shortened: as §1

COc1cc2nc(-c3cccs3)cc(OCCCN3CCC(O)CC3)c2cc1OC
inhibition of growth at 10 µM (OVCAR-8): 20%
inhibition of growth at 10 µM (NCI-H226): 20%
inhibition of growth at 10 µM (SR): 20%
inhibition of growth at 10 µM (Hs-578T): 20%
inhibition of growth at 10 µM (OVCAR-3): 20%
inhibition of growth at 10 µM (U-251): 20%
inhibition of growth at 10 µM (MDA-MB-231): 20%
inhibition of growth at 10 µM (MDA-MB-468): 20%
inhibition of growth at 10 µM (UACC-62): 20%
inhibition of growth at 10 µM (HOP-92): 20%
inhibition of growth at 10 µM (NCI-H322M): 20%
inhibition of growth at 10 µM (PC-3): 20%
inhibition of growth at 10 µM (SNB-75): 20%
inhibition of growth at 10 µM (NCI-H460): 20%
inhibition of growth at 10 µM (K562): 20%
inhibition of growth at 10 µM (COLO 205): 20%
inhibition of growth at 10 µM (LOX IMVI): 20%
inhibition of growth at 10 µM (SW-620): 20%
inhibition of growth at 10 µM (IGROV-1): 20%
inhibition of growth at 10 µM (HL-60(TB)): 20%
inhibition of growth at 10 µM (Malme-3M): 20%
inhibition of growth at 10 µM (BT-549): 20%
inhibition of growth at 10 µM (SNB-19): 20%
inhibition of growth at 10 µM (MCF7): 20%
inhibition of growth at 10 µM (M14): 20%
inhibition of growth at 10 µM (OVCAR-4): 20%
inhibition of growth at 10 µM (UO-31): 20%
inhibition of growth at 10 µM (MDA-MB-435): 20%
inhibition of growth at 10 µM (NCI/ADR-RES): 20%
inhibition of growth at 10 µM (NCI-H23): 20%
inhibition of growth at 10 µM (MOLT-4): 20%
inhibition of growth at 10 µM (SK-MEL-2): 20%
inhibition of growth at 10 µM (SF-295): 20%
inhibition of growth at 10 µM (EKVX): 20%
inhibition of growth at 10 µM (SF-268): 20%
inhibition of growth at 10 µM (OVCAR-5): 20%

COc1cc2nc(-c3ccc(C(F)(F)F)cc3)cc(OCCN3CCC(O)CC3)c2cc1OC
inhibition of growth at 10 µM (OVCAR-8): 13%
inhibition of growth at 10 µM (NCI-H226): 13%
inhibition of growth at 10 µM (SR): 13%
inhibition of growth at 10 µM (Hs-578T): 13%
inhibition of growth at 10 µM (OVCAR-3): 13%
inhibition of growth at 10 µM (U-251): 13%
inhibition of growth at 10 µM (MDA-MB-231): 13%
inhibition of growth at 10 µM (MDA-MB-468): 13%
inhibition of growth at 10 µM (UACC-62): 13%
inhibition of growth at 10 µM (HOP-92): 13%
inhibition of growth at 10 µM (NCI-H322M): 13%
inhibition of growth at 10 µM (PC-3): 13%
inhibition of growth at 10 µM (SNB-75): 13%
inhibition of growth at 10 µM (NCI-H460): 13%
inhibition of growth at 10 µM (K562): 13%
inhibition of growth at 10 µM (COLO 205): 13%
inhibition of growth at 10 µM (LOX IMVI): 13%
inhibition of growth at 10 µM (SW-620): 13%
inhibition of growth at 10 µM (IGROV-1): 13%
inhibition of growth at 10 µM (HL-60(TB)): 13%
inhibition of growth at 10 µM (Malme-3M): 13%
inhibition of growth at 10 µM (BT-549): 13%
inhibition of growth at 10 µM (SNB-19): 13%
inhibition of growth at 10 µM (MCF7): 13%
inhibition of growth at 10 µM (M14): 13%
inhibition of growth at 10 µM (OVCAR-4): 13%
inhibition of growth at 10 µM (UO-31): 13%
inhibition of growth at 10 µM (MDA-MB-435): 13%
inhibition of growth at 10 µM (NCI/ADR-RES): 13%
inhibition of growth at 10 µM (NCI-H23): 13%
inhibition of growth at 10 µM (MOLT-4): 13%
inhibition of growth at 10 µM (SK-MEL-2): 13%
inhibition of growth at 10 µM (SF-295): 13%
inhibition of growth at 10 µM (EKVX): 13%
inhibition of growth at 10 µM (SF-268): 13%
inhibition of growth at 10 µM (OVCAR-5): 13%
